Calls of active or inactive are those of the source. The rule behind the calls is not given here.
Experiments:
[1] = molecular target: T1, Aldo-keto reductase family 1 member B1 (Homo sapiens, UniProt P15121); experiment: Inhibition of human recombinant aldose reductase expressed in Escherichia coli BL21 (DE3) pLysS assessed as reduction in NADPH oxidation using L-idose as substrate
[2] = molecular target: T2, Tyrosine-protein phosphatase non-receptor type 1 (Homo sapiens, UniProt P18031); experiment: Mixed non-competitive inhibition of human full-length GST-fused PTP1B expressed in bacterial expression system assessed as assessed as dissociation constant of enzyme-inhibitor-substrate complex using pNPP as substrate by double reciprocal plot analysis
T2 sequence (P18031 whole entry): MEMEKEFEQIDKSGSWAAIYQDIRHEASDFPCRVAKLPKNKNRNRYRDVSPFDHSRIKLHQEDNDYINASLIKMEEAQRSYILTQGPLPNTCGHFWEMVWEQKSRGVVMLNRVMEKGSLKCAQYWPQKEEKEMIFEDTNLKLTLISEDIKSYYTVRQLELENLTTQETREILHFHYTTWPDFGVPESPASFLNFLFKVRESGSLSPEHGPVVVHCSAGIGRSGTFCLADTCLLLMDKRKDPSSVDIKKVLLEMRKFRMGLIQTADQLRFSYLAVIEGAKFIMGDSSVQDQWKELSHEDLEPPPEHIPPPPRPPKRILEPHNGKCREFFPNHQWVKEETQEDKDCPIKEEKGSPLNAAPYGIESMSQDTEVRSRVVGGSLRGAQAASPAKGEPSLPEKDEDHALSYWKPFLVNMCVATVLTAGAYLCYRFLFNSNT
Summary of the method: (§1)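 Human recombinant PTP1B with pNPP. Rates were measured over varied substrate levels at inhibitor 0, 2, 4 and 6 µM. […] Data are mean ± S.E.M. (n = 3).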

[3] = molecular target: T2, Tyrosine-protein phosphatase non-receptor type 1; experiment: Inhibition of human full-length GST-fused PTP1B expressed in bacterial expression system using pNPP as substrate
Summary of the method: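 Human recombinant PTP1B activity measured with p-nitrophenyl phosphate as substrate and sodium metavanadate as reference inhibitor. IC50 values are reported as mean ± S.E.M.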

[4] = molecular target: T2, Tyrosine-protein phosphatase non-receptor type 1; experiment: Mixed non-competitive inhibition of human full-length GST-fused PTP1B expressed in bacterial expression system assessed as assessed as dissociation constant of enzyme-inhibitor complex using pNPP as substrate by double reciprocal plot analysis; summary of the method: as §1
[5] = molecular target: T2, Tyrosine-protein phosphatase non-receptor type 1; experiment: Non-competitive inhibition of human full-length GST-fused PTP1B expressed in bacterial expression system assessed as dissociation constant of enzyme-inhibitor-substrate complex using pNPP as substrate by Michaelis-Menten plot analysis
Summary of the method: (§2)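 Human recombinant PTP1B with pNPP, rates measured over varied substrate levels at inhibitor 0–30 µM (steps of 10 µM, or 0/3/6/9 µM). Double-reciprocal plots were drawn, and secondary plots of Km/Vmax versus inhibitor concentration were used. Data are mean ± S.E.M. (n = 3).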

[6] = molecular target: T1, Aldo-keto reductase family 1 member B1; experiment: Uncompetitive inhibition of human recombinant aldose reductase expressed in Escherichia coli BL21(DE3)pLysS assessed as dissociation constant of enzyme-inhibitor complex using L-idose as substrate by Morrison's plot analysis
Summary of the method: (§3)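 Purified human AR (7 mU) activity was measured across inhibitor concentrations at L-idose 2.1, 3.1, 4.1, 8.3 and 16.6 mM. Data were fitted to the Morrison equation to give Ki app at each substrate level. Ki app versus substrate was then fitted by nonlinear regression to a general tight-binding inhibition model.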

[7] = molecular target: T1, Aldo-keto reductase family 1 member B1; experiment: Reversible inhibition of human recombinant aldose reductase expressed in Escherichia coli BL21(DE3)pLysS assessed as enzyme activity recovery at 0.25 to 2 uM using L-idose as substrate relative to control; design: scale not given: the % may be the effect or the level left
[8] = molecular target: T2, Tyrosine-protein phosphatase non-receptor type 1; experiment: Non-competitive inhibition of human full-length GST-fused PTP1B expressed in bacterial expression system assessed as dissociation constant of enzyme-inhibitor complex using pNPP as substrate by Michaelis-Menten plot analysis; summary of the method: as §2
[9] = molecular target: T1, Aldo-keto reductase family 1 member B1; experiment: Uncompetitive inhibition of human recombinant aldose reductase expressed in Escherichia coli BL21(DE3)pLysS assessed as dissociation constant of enzyme-inhibitor-substrate complex using L-idose as substrate by Morrison's plot analysis; summary of the method: as §3
[10] = molecular target: T3, Tyrosine-protein phosphatase non-receptor type 1 (Homo sapiens) (UniProt P18031); experiment: Reversible inhibition of human full-length GST-fused PTP1B expressed in bacterial expression system using pNPP as substrate after 60 mins
T3 sequence (whole entry): T2 sequence (P18031 whole entry)
Summary of the method: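 PTP1B was preincubated with a saturating inhibitor concentration for 60 min at 37°C. The mixture was then diluted in assay buffer and residual pNPP-hydrolysing activity was measured.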

[11] = molecular target: T3, Tyrosine-protein phosphatase non-receptor type 1 (Homo sapiens); experiment: Inhibition of human full-length GST-fused PTP1B expressed in bacterial expression system at 300 uM using pNPP as substrate relative to control

SMILES | IC50 [1] | IC50 [3] | further results
COc1cccc(/C=C2\SC(=S)N(CC(=O)O)C2=O)c1 | 0.078 µM |  | 
COc1cc(/C=C2\S/C(=N\c3ccccc3)N(CC(=O)O)C2=O)ccc1OCc1ccccc1 | 1.41 µM | 10.6 µM | Ki [2]: 40.6 µM; Ki [4]: 7.6 µM
O=C(O)CN1C(=O)S/C(=C\c2ccc(OCCc3ccccc3)cc2)C1=O | 0.364 µM | 63.8 µM | 
O=C(O)CN1C(=O)/C(=C/c2cccc(Oc3ccccc3)c2)SC1=S | 0.025 µM | 86.8 µM | 
COc1cc(/C=C2\SC(=S)N(CC(=O)O)C2=O)ccc1OCc1ccccc1 | 0.04 µM | 54.1 µM | 
O=C(O)CN1C(=O)S/C(=C\c2cccc(OCCc3ccccc3)c2)C1=O | 0.276 µM | 12.4 µM | Ki [5]: 13.1 µM; Ki [6]: > 0.5 µM; Activity [7]: 70%; Ki [8]: 13.1 µM; Ki [9]: 0.016 µM; inhibition [10]: Active
O=C(O)CN1C(=O)/C(=C/C=C/c2ccccc2)SC1=S | 0.125 µM | 171 µM | 
O=C(O)CN1C(=O)/C(=C/c2ccc(OCc3ccccc3)cc2)SC1=S | 0.052 µM | 56 µM | 
COc1ccc(/C=C2\SC(=S)N(CC(=O)O)C2=O)cc1OCC(N)=O | 0.139 µM | 679 µM | 
O=C(O)CN1C(=O)/C(=C/c2cccc(OCc3ccccc3)c2)SC1=S | 0.053 µM | 43.1 µM | 
O=C(O)CN1C(=O)/C(=C/c2ccc(Oc3ccccc3)cc2)SC1=S | 0.06 µM | 63.9 µM | 
O=C(O)CN1C(=O)/C(=C/c2cccc(OCCc3ccccc3)c2)SC1=S | 0.056 µM | 32.5 µM | Ki [5]: 12 µM; Ki [6]: > 0.3 µM; Activity [7]: 70%; Ki [8]: 12 µM; Ki [9]: 0.0062 µM; inhibition [10]: Active
NC(=O)COc1cccc(/C=C2\SC(=S)N(CC(=O)O)C2=O)c1 | 0.064 µM | 716 µM | 
COc1cc(/C=C2\SC(=O)N(CC(=O)O)C2=O)ccc1OCc1ccccc1 | 0.323 µM | 151 µM | 
COc1cc(/C=C2\SC(=S)N(CC(=O)O)C2=O)ccc1OCC(N)=O | 0.228 µM | 378 µM | 
NC(=O)COc1ccc(/C=C2\SC(=S)N(CC(=O)O)C2=O)cc1 | 0.194 µM |  | inhibition [11]: 10%
O=C(O)CN1C(=O)/C(=C/c2ccc(OCCc3ccccc3)cc2)SC1=S | 0.104 µM | 49.4 µM | 

Reference: ChEMBL document CHEMBL4325846, “An investigation on 4-thiazolidinone derivatives as dual inhibitors of aldose reductase and protein tyrosine phosphatase 1B, in the search for potential agents for the treatment of type 2 diabetes mellitus and its complications” (Bioorg Med Chem Lett, 2018)
